Rows were chosen to be rich in hits. Some 4% of all compounds tested hit in one or more screens of this group.
TAAR1 ag: human TAAR1 agonism; Q96RJ0; CHO RD-HGA16 TAAR1, Fluo-8 calcium fluorescence; vehicle wells 0%, saturating PEA agonist 100%; activation, % at 3 µM; actives 0.99% (n = 360,000); AID 624467;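 active = activation above the mean activation of all test compounds in the run plus 3 SD, cut at about 38% in these data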
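System: CHO-derived RD-HGA16 cells with stable Gα16 and human TAAR1 / Times: 17-24 h plating, Fluo-8 75 min 37 °C, 30 min RT / Technique: calcium-sensitive Fluo-8 signal, excitation 470-495, emission 515-575 nm / Measure: % activation relative to PEA EC100 response / Benchmarks: DMSO and PEA EC100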
CHO parental Ca: counter-screen: ATP calcium response change in parental CHO cells | AID 463079 | parental CHO-K1, ATP-induced calcium, Fluo-8 fluorescence | inhibition, % at 5.6 µM | actives 0.63% (n = 330,000);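 active = inhibition above that plate's mean sample inhibition plus 3 SD, cut at about 26% in these data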;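 note: 0% = ATP-challenged DMSO wells and 100% = DMSO wells without ATP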
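Test system: untransfected parental CHO cell line; also added: ATP stimulus; dosing: 5.6 µM, single dose; signal: calcium-sensitive Fluo-8 fluorescence; measure: percent inhibition of ATP-evoked calcium rise, normalized to controls; benchmarks: low control ATP plus DMSO, high control DMSO only; replication: one well per compound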
OX1R antag-1: OX1R (human) antagonism; O43613; OX1R-expressing cells, FRET antagonist read-out; inhibition, % at 6.6 µM; actives 1.8% (n = 330,000); AID 485270; in the data active = inhibition mostly above about 38%, no sharp cut-off; inactive = mostly below about 40%;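 note: 0% = agonist challenge alone and 100% = reference antagonist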
Target sequence (O43613 whole entry, looked up): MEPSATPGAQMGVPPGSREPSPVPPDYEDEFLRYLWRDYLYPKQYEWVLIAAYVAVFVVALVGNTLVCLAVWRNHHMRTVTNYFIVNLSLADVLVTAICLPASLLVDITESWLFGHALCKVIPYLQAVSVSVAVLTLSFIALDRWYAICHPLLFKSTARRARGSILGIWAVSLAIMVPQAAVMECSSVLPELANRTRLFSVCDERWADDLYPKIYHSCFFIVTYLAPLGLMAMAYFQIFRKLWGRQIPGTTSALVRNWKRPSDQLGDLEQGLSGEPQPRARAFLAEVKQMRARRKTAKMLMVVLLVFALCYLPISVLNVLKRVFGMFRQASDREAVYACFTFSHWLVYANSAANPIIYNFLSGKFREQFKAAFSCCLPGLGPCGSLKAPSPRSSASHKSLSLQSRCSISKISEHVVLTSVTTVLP
TAAR1 antagonist: antagonists of human TAAR1 | inhibition, % at 3 µM | CHO RD-HGA16 TAAR1, Fluo-8 calcium fluorescence, antagonist | actives 1.5% (n = 360,000) | Q96RJ0;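 active = inhibition above a per-plate cutoff, the mean inhibition of test compounds on that plate plus 3 SD, cut at about 49% in these data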;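 note: 0% = DMSO plus EC80 beta-PEA response and 100% = DMSO alone without agonist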
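Assay system: CHO-derived RD-HGA16 cells stably expressing human TAAR1 plus Gα16. Timing: 140 s kinetic read after compound, 140 s after agonist. Technique: kinetic Fluo-8 calcium fluorescence measurement. Measure: % inhibition of agonist calcium response.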
OX1R antag-2: antagonists of human orexin 1 receptor; actives 0.43% (n = 330,000); CHO/OX1R cells, Fluo-8 calcium fluorescence, orexin A; O43613; inhibition, % at 5 µM;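 active = inhibition above its plate's threshold, mean inhibition of all tested compounds on the plate plus 3 SD, cut at about 37% in these data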;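 note: 0% = orexin A challenge wells and 100% = SB-334867-A antagonist wells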
* marks the source's active call; other numbers are inactive results; x = no result given.

SMILES | TAAR1 ag | CHO parental Ca | OX1R antag-1 | TAAR1 antagonist | OX1R antag-2
Cc1ccc(N=c2ssnc2Cl)cc1 | 41* | -3 | 40 | 16 | -14
Cc1ccc(S(=O)(=O)/N=C2/C=C(C3C(=O)CC(C)(C)CC3=O)C(=O)c3ccccc32)cc1 | 10 | -12 | 63* | 8 | -11
O=c1[nH]c2ccc(NC(=S)Nc3ccccc3)cc2[nH]1 | 7 | -18 | 26 | -8 | -17
CCN1CCN(c2ccc(S(=O)(=O)N3CCCCC3)cc2NC(=O)Cc2ccccc2)CC1 | 6 | -23 | 14 | -13 | -20
CCOc1ccc(CCNC(=O)CN2C(=O)c3cccnc3Oc3ccc(C)cc32)cc1OCC | 1 | -15 | 16 | 25 | -19
O=C(COC(=O)c1ccc([N+](=O)[O-])s1)c1ccc[nH]1 | 3 | -7 | 61* | 20 | 16
CC(C)N1CCN(c2ccc(OCC3COC(Cn4cncn4)(c4ccc(Cl)cc4Cl)O3)cc2)CC1 (stereo not drawn) | 20 | x | x | 61* | x
COc1ccc2nc(CC(C)(C)CC(=O)O)c[n+]([O-])c2c1 | -2 | -8 | 69* | -1 | -18
CCCCn1c(N)c(N(Cc2ccccc2OC)C(=O)c2ccc([N+](=O)[O-])s2)c(=O)[nH]c1=O | 0 | -17 | 50* | -7 | -23
O=C(Nc1ccc(F)c(Cl)c1)Nc1ccc(Cl)cn1 | 7 | -5 | 9 | 28 | -5
CCCc1ccc(-c2cc(C(=O)N3CCN(c4ccccn4)CC3)c3ccccc3n2)cc1 | 1 | -11 | 4 | 15 | -46
Cc1cc(C(=O)N/N=C/c2ccc(OC(=O)c3ccccc3Br)cc2)n[nH]1 | 13 | -2 | 2 | 54* | -6
CC(=O)N1CCN(c2ccccc2NC(=O)c2cc3ccccc3o2)CC1 | 10 | -14 | 17 | 52* | -32
COc1ccc(N(CCC(=O)Nc2ccccc2F)S(=O)(=O)c2ccc(C)cc2C)cc1 | -1 | -14 | 37 | -6 | -27
O=C(Nc1ccc(Cl)c(C(F)(F)F)c1)[C@@H]1CC=C[C@@H]2CCN(Cc3ccc(Cl)c(Cl)c3)C(=O)[C@@H]21 | 11 | -30 | 59 | -2 | 11
COc1ccc(CCNC(=O)CNS(=O)(=O)c2ccc(N(C)C)c([N+](=O)[O-])c2)cc1OC | 4 | -21 | 4 | -13 | -28
Cc1ccnc(NC(=O)c2cc3ccccc3o2)c1 | -1 | -19 | 53* | -2 | -29
Nc1nc(N)nc(-c2ccccc2O)n1 | 2 | -14 | 30 | -13 | -7
COc1cc(OC)nc(Nc2nc(C(N)Cc3ccc(C(F)(F)F)cc3)cs2)n1 (stereo not drawn) | 53* | x | x | 34 | x
O=c1ccc(-c2ccccc2)nn1Cc1ccc(Cl)cc1 | 1 | 1 | 13 | -4 | -15
CC(=O)c1cccc(NC(=O)c2ccc([N+](=O)[O-])o2)c1 | 0 | -6 | 57* | -13 | -3
Cn1c(N)c(N=Nc2ccc(S(N)(=O)=O)cc2)c(=O)n(C)c1=O | 1 | 14 | 60* | 8 | -4
OC1CCC(Nc2ccn3nc(-c4cccc(Cl)c4)cc3n2)CC1 (stereo not drawn) | 11 | x | x | -15 | x
Cc1ccc(C(=O)N(CC(=O)NC2CCCCC2)c2ccccc2C)s1 | 2 | -13 | 22 | -8 | -10
COc1ccc(CN2CCNC(=O)C2CC(=O)NC2CCC2)c(OC)c1 (stereo not drawn) | 0 | x | x | -7 | x
SMILES | TAAR1 ag | CHO parental Ca | OX1R antag-1 | TAAR1 antagonist | OX1R antag-2
CC(C)Oc1ccc(C(CCN)C2CCCCC2)cc1 (stereo not drawn) | 47* | 6 | -5 | 11 | -17
NC1(N2SC(S)=C3CCCC=C32)CCCCC1 | 1 | x | x | -15 | x
CCOC(=O)C1CSCCS(=O)(=O)N1Cc1ccccc1F (stereo not drawn) | 5 | x | x | -8 | x
Cc1ccc2nc(NC(=O)c3ccco3)sc2c1 | 8 | 8 | 39 | -6 | -9
O=C(Nn1c(O)c(C=C2N=c3ccccc3=N2)sc1=S)c1cccc(Cl)c1 | 31 | -6 | 14 | 52* | -4
O=C(CSc1nc2ccc(N3CCOCC3)cc2c(=O)n1CCc1ccccc1)NCC1CCCO1 (stereo not drawn) | 11 | -4 | 7 | 52* | -28
CN(C)Cc1ccc(CNC(=O)COc2ccc3ccccc3c2)cc1 | 4 | -16 | 5 | -13 | -7
COc1ccccc1C(=O)NC1CCCCN(C)C1=O (stereo not drawn) | 0 | x | x | 4 | x
Cc1cccc(C(=O)OCC(=O)NC(=O)c2ccccc2)c1O | 1 | -6 | 15 | -8 | -16

Compound activity deposited in PubChem BioAssay by The Scripps Research Institute Molecular Screening Center.
